# Results: PMC6882486 (Journal of Enzyme Inhibition and Medicinal Chemistry, 2019)
# Key:
# [1] = target: CDK2 (Homo sapiens, UniProt P24941); experiment: ADP-Glo Kinase Assay, cell-free detection of CDK2 activity; type: biochemical
# [2] = tested on: HCT116; experiment: MTT anti-tumour cell proliferation in vitro, HCT116; type: cell-based; details: Homo sapiens, HCT-116, 36 h, read-out: Cells IC50 (μM) HCT116
# How it was run: (§1)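 Cells grown in RPMI1640 with 10% foetal bovine serum at 37 °C, 5% CO2. Seeded at 5000/well in triplicate and allowed 6 h to adhere. Treated with a concentration series of test compound for 36 h. Reference CDK inhibitor at the same concentrations served as positive control, and DMSO as negative control. Stained with 5% MTT; absorbance read at 570 nm.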
# [3] = tested on: A549; experiment: MTT anti-tumour cell proliferation in vitro, A549; type: cell-based; details: Homo sapiens, A549, 36 h, read-out: Cells IC50 (μM) A549
# How it was run: as §1
structure (smiles),measurement,setting,value
CNC(=O)c1nn(C)c2c1C(C)(C)Cc1cnc(Nc3ccc(N4CCN(C)CC4)cc3)nc1-2 [Milciclib],IC50,[1],52.7 ± 3.1 nM
same,IC50,[2],1.1 ± 0.3 µM
same,IC50,[3],3.7 ± 0.4 µM
